# Columns and labels:
# Canis familiaris [1] = assay: Bronchodilator activity in dog assessed as time of inhibition of carbachol or histamine-induced bronchoconstriction at 5 mg/kg, iv relative to control; assay type: functional, Canis lupus familiaris
# How it was run: (§1)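 Anesthetized dogs with an airway cannula and a nonbreathing valve. Bronchoconstriction was induced by iv carbachol (2–4 μg/kg) or histamine diphosphate (20–50 μg/kg) and read as change in airway pressure by transducer. Each compound was tested against both agonists in different dogs, and the results were combined and averaged. Effect is % inhibition of control constriction, with at least three dogs per dose. Drugs were dissolved fresh in distilled water, diluted in saline and kept on ice.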
# Canis familiaris [2] = assay: Bronchodilator activity in dog assessed as degree of inhibition of carbachol or histamine-induced bronchoconstriction at 5 mg/kg, iv relative to control; assay type: functional; conditions: Canis lupus familiaris
# How it was run: (§2)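 Anesthetized dogs, trachea cannulated with a nonbreathing valve. Bronchoconstriction induced by iv carbachol (2–4 μg/kg) or histamine diphosphate (20–50 μg/kg) in separate animals, and airway pressure recorded by transducer. Drug stocks were made fresh in distilled water, diluted in saline and kept on ice. Read-out was percent inhibition of control constriction, averaged over at least three dogs per dose at the higher dose. Carbachol and histamine data were combined.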
# Canis familiaris [3] = assay: Cardiotoxicity in spontaneously respiring dog assessed as time of increase in heart rate at 4 to 8 mg/kg, iv relative to control; assay type: toxicity, organism-based, Canis lupus familiaris; set-up: dose 4-8 mg/kg, route intravenous; conditions: in vivo
# How it was run: (§3)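 Anesthetized, spontaneously respiring dogs. Heart rate was taken from a lead II EKG, and blood pressure from the right femoral artery by transducer. The increase in heart rate (beats/min) was scored on a graded scale with more than 4 dogs per dose, and its duration was recorded. Drugs were dissolved fresh in distilled water, diluted in physiological saline and kept on ice.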
# Canis familiaris [4] = assay: Cardiotoxicity in spontaneously respiring dog assessed as time of increase in heart rate at 200 to 400 mg/kg, id relative to control; assay type: toxicity, organism-based, Canis lupus familiaris; set-up: dose 200-400 mg/kg, route intraduodenal; conditions: in vivo, other; how it was run: as §3
# Canis familiaris [5] = assay: Bronchodilator activity in dog assessed as time of inhibition of carbachol or histamine-induced bronchoconstriction at 4 to 8 mg/kg, iv relative to control; assay type: functional, Canis lupus familiaris; conditions: dose mg/kg 4-8
# How it was run: (§4)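 Dog airway model: anesthetized, cannulated via a nonbreathing valve, with airway pressure changes recorded after iv carbachol (2–4 μg/kg) or histamine diphosphate (20–50 μg/kg) challenge, each agonist in different animals. Compounds were given iv, intraduodenally or intratracheally from fresh aqueous stocks diluted in saline. Duration (h) of inhibition of induced bronchoconstriction was followed, and the two agonist datasets were pooled.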
# Canis familiaris [6] = assay: Bronchodilator activity in dog assessed as time of inhibition of carbachol or histamine-induced bronchoconstriction at 200 to 400 mg/kg, id relative to control; assay type: functional, Canis lupus familiaris; conditions: dose mg/kg 200-400; route intraduodenal; how it was run: as §4
# Canis familiaris [7] = assay: Bronchodilator activity in dog assessed as time of inhibition of carbachol or histamine-induced bronchoconstriction at 400 to 800 mg/kg, it relative to control; assay type: functional, Canis lupus familiaris; conditions: dose mg/kg 400-800; route endotracheal; how it was run: as §4
# Canis familiaris [8] = assay: Cardiotoxicity in spontaneously respiring dog assessed as degree of increase in heart rate at 4 to 8 mg/kg, iv relative to control; assay type: toxicity, organism-based, Canis lupus familiaris; set-up: dose 4-8 mg/kg, route intravenous; conditions: in vivo; how it was run: as §3
# Canis familiaris [9] = assay: Cardiotoxicity in spontaneously respiring dog assessed as degree of increase in heart rate at 200 to 400 mg/kg, id relative to control; assay type: toxicity, organism-based, Canis lupus familiaris; set-up: dose 200-400 mg/kg, route intraduodenal; conditions: in vivo, other; how it was run: as §3
# Canis familiaris [10] = assay: Bronchodilator activity in dog assessed as degree of inhibition of carbachol or histamine-induced bronchoconstriction at 4 to 8 mg/kg, iv relative to control; assay type: functional, Canis lupus familiaris; conditions: dose mg/kg 4-8; how it was run: as §2
# Canis familiaris [11] = assay: Bronchodilator activity in dog assessed as degree of inhibition of carbachol or histamine-induced bronchoconstriction at 200 to 400 mg/kg, id relative to control; assay type: functional, Canis lupus familiaris; conditions: dose mg/kg 200-400; route intraduodenal; how it was run: as §2
# Canis familiaris [12] = assay: Bronchodilator activity in dog assessed as degree of inhibition of carbachol or histamine-induced bronchoconstriction at 400 to 800 mg/kg, it relative to control; assay type: functional, Canis lupus familiaris; conditions: dose mg/kg 400-800; route endotracheal; how it was run: as §2
# Canis familiaris [13] = assay: Bronchodilator activity in dog assessed as time of inhibition of carbachol or histamine-induced bronchoconstriction at 5 to 10 mg/kg, iv relative to control; assay type: functional, Canis lupus familiaris; conditions: dose mg/kg 5-10; how it was run: as §1
# Canis familiaris [14] = assay: Bronchodilator activity in dog assessed as degree of inhibition of carbachol or histamine-induced bronchoconstriction at 5 to 10 mg/kg, iv relative to control; assay type: functional, Canis lupus familiaris; conditions: dose mg/kg 5-10; how it was run: as §2
# Canis familiaris [15] = assay: Cardiotoxicity in spontaneously respiring dog assessed as degree of increase in heart rate at 100 to 200 mg/kg, iv relative to control; assay type: toxicity, organism-based, Canis lupus familiaris; set-up: dose 100-200 mg/kg, route intravenous; conditions: in vivo; how it was run: as §3
# Canis familiaris [16] = assay: Bronchodilator activity in dog assessed as time of inhibition of carbachol or histamine-induced bronchoconstriction at 100 to 200 mg/kg, iv relative to control; assay type: functional, Canis lupus familiaris; conditions: dose mg/kg 100-200; how it was run: as §4
# Canis familiaris [17] = assay: Bronchodilator activity in dog assessed as time of inhibition of carbachol or histamine-induced bronchoconstriction at 300 to 1200 mg/kg, it relative to control; assay type: functional, Canis lupus familiaris; conditions: dose mg/kg 300-1200; route endotracheal; how it was run: as §4
# Canis familiaris [18] = assay: Bronchodilator activity in dog assessed as degree of inhibition of carbachol or histamine-induced bronchoconstriction at 100 to 200 mg/kg, iv relative to control; assay type: functional, Canis lupus familiaris; conditions: dose mg/kg 100-200; how it was run: as §2
# Canis familiaris [19] = assay: Bronchodilator activity in dog assessed as degree of inhibition of carbachol or histamine-induced bronchoconstriction at 300 to 1200 mg/kg, it relative to control; assay type: functional, Canis lupus familiaris; conditions: dose mg/kg 300-1200; route endotracheal; how it was run: as §2
# Canis familiaris [20] = assay: Bronchodilator activity in dog assessed as time of inhibition of carbachol or histamine-induced bronchoconstriction at 25 to 100 mg/kg, iv relative to control; assay type: functional, Canis lupus familiaris; conditions: dose mg/kg 25-100; how it was run: as §4
# Canis familiaris [21] = assay: Bronchodilator activity in dog assessed as degree of inhibition of carbachol or histamine-induced bronchoconstriction at 25 to 100 mg/kg, iv relative to control; assay type: functional, Canis lupus familiaris; conditions: dose mg/kg 25-100; how it was run: as §2
# Canis familiaris [22] = assay: Bronchodilator activity in dog assessed as time of inhibition of carbachol or histamine-induced bronchoconstriction at 25 to 50 mg/kg, iv relative to control; assay type: functional, Canis lupus familiaris; conditions: dose mg/kg 25-50; how it was run: as §4
# Canis familiaris [23] = assay: Bronchodilator activity in dog assessed as time of inhibition of carbachol or histamine-induced bronchoconstriction at 520 to 1040 mg/kg, it relative to control; assay type: functional, Canis lupus familiaris; conditions: dose mg/kg 520-1040; route endotracheal; how it was run: as §1
# Canis familiaris [24] = assay: Bronchodilator activity in dog assessed as degree of inhibition of carbachol or histamine-induced bronchoconstriction at 25 to 50 mg/kg, iv relative to control; assay type: functional, Canis lupus familiaris; conditions: dose mg/kg 25-50; how it was run: as §2
# Canis familiaris [25] = assay: Bronchodilator activity in dog assessed as degree of inhibition of carbachol or histamine-induced bronchoconstriction at 520 to 1040 mg/kg, it relative to control; assay type: functional, Canis lupus familiaris; conditions: dose mg/kg 520-1040; route endotracheal; how it was run: as §2
structure (smiles),measurement,setting,value
CC(C)C(=O)Oc1ccc([C@@H](O)CNC(C)(C)C)cc1OC(=O)C(C)C.Cl,Time,Canis familiaris [1],<0.5 h
same,inhibition in vivo at 5 mg/kg,Canis familiaris [2],20%
CC(C)CC(=O)Oc1ccc([C@@H](O)CNC(C)(C)C)cc1OC(=O)CC(C)C.Cl,Time,Canis familiaris [3],< 1 h
same,Time,Canis familiaris [4],< 3 h
same,Time,Canis familiaris [5],<2 h
same,Time,Canis familiaris [6],3 h
same,Time,Canis familiaris [7],<2 h
same,Activity,Canis familiaris [8],20 beats/min
same,Activity,Canis familiaris [9],40 beats/min
same,inhibition (INH),Canis familiaris [10],>70%
same,inhibition (INH),Canis familiaris [11],45%
same,inhibition (INH),Canis familiaris [12],>70%
CCC(C)C(=O)Oc1ccc([C@@H](O)CNC(C)(C)C)cc1OC(=O)C(C)CC.Cl (some centres not stated),Time,Canis familiaris [13],<1 h
same,inhibition (INH),Canis familiaris [14],45%
CCCC(C)(C)C(=O)Oc1ccc([C@@H](O)CNC(C)(C)C)cc1OC(=O)C(C)(C)CCC.CS(=O)(=O)O,Time,Canis familiaris [13],<1 h
same,inhibition (INH),Canis familiaris [14],45%
CS(=O)(=O)O.Cc1ccccc1C(=O)Oc1ccc([C@@H](O)CNC(C)(C)C)cc1OC(=O)c1ccccc1C,Activity,Canis familiaris [15],20%
same,Time,Canis familiaris [16],<4 h
same,Time,Canis familiaris [17],<3 h
same,inhibition (INH),Canis familiaris [18],20%
same,inhibition (INH),Canis familiaris [19],20%
COc1ccc(CC(=O)Oc2ccc([C@@H](O)CNC(C)(C)C)cc2OC(=O)Cc2ccc(OC)cc2)cc1.Cl,Time,Canis familiaris [20],2 h
same,inhibition (INH),Canis familiaris [21],>70%
CS(=O)(=O)O.Cc1ccc(C(=O)Oc2ccc([C@@H](O)CNC(C)(C)C)cc2OC(=O)c2ccccc2)cc1,Time,Canis familiaris [22],2 h
same,Time,Canis familiaris [23],2 h
same,inhibition (INH),Canis familiaris [24],>70%
same,inhibition (INH),Canis familiaris [25],45%

# Source: ChEMBL document CHEMBL3272249, “Esters of N-tert-butylarterenol. Long-acting new bronchodilators with reduced cardiac effects” (J Med Chem, 1976)
